# Screening results as filed in PubChem.
# CHRM5 PAM = positive allosteric modulators of human muscarinic M5 receptor | P08912 | CHO-K1 hM5, Fluo-8 calcium, ACh EC20 PAM; 0% = ACh EC20, 100% = ACh EC100 | activation, % at 3 µM | hit rate 0.3% among 360,000 | AID 624038;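 active = activation above the run cutoff, the mean activation of all test compounds plus 3 SD, cut at about 18% in these data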
#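 system = human M5 receptor in CHO-K1 cells | reagent = EC20 acetylcholine as agonist stimulus | compound dosing = single-point, 3 µM nominal | incubation = Fluo-8 loading 80 min at 37 °C plus 30 min room temperature | detection = Fluo-8 calcium dye fluorescence, kinetic read | benchmarks = low control EC20 acetylcholine (0%), high control EC100 acetylcholine (100%)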
# M5 antag = CHRM5 antagonism in calcium assay; P08912; CHO-hM5 cells, Fluo-8 calcium fluorescence, ACh EC80; inhibition, % at 3 µM; hit rate 0.59% among 360,000;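 active = inhibition above a per-plate cutoff, the mean of that plate's test compounds plus 3 SD, cut at about 27% in these data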;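 also: 0% = acetylcholine EC80 with DMSO and 100% = DMSO without agonist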
# M5 ag = agonists of human muscarinic M5 receptor (CHRM5) | P08912 | CHO-K1 hM5 cells, Fluo-8 calcium fluorescence; 0% DMSO wells, 100% maximal acetylcholine response | activation, % at 3 µM | hit rate 0.19% among 360,000;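 active = activation above the run's mean over test compounds plus 3 SD, cut at about 23% in these data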;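 also: signal is peak over basal fluorescence ratio across the kinetic read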
# CHRM4 antagonist = CHRM4 antagonism in calcium assay. P08173. CHO-hM4 cells, ACh EC80, Fluo-8 calcium fluorescence. inhibition, % at 3 µM. hit rate 0.73% among 360,000;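 active = inhibition above its plate's cutoff, the mean inhibition of sample wells plus 3 SD, cut at about 27% in these data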;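 also: 0% = acetylcholine EC80 with DMSO and 100% = DMSO without agonist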
# Target sequence (P08173 whole entry, looked up): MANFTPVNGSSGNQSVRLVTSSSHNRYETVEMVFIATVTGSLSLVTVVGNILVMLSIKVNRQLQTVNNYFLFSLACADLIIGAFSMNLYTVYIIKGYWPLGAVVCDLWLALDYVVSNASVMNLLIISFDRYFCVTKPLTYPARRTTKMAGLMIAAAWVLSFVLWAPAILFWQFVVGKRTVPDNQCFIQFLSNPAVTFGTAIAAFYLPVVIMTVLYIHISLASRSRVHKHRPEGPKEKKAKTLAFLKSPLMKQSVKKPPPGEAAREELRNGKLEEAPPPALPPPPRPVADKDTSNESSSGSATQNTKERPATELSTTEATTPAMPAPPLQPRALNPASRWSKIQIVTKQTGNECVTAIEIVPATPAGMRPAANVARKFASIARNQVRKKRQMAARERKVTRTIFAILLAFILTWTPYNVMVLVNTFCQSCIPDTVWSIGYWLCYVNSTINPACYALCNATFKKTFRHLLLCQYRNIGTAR
# M4 PAM = positive allosteric modulators of human muscarinic M4 receptor; activation, % at 3 µM; CHO-K1 hM4/Gqi5, Fluo-8 calcium fluorescence, ACh EC20; 0% = ACh EC20, 100% = maximal ACh; AID 624126; hit rate 0.4% among 360,000; P08173;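 active = activation above its plate's cutoff, the mean activation of sample wells plus 3 SD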
# M4 ag = agonists of human muscarinic M4 receptor (CHRM4) | P08173 | CHO-K1 hM4/Gqi5, Fluo-8 calcium fluorescence; vehicle 0%, full acetylcholine response 100% | activation, % at 3 µM | hit rate 0.14% among 360,000;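 active = activation above the run mean over all test wells plus 3 SD, cut at about 32% in these data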;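 also: peak over basal fluorescence ratio per well then scaled between controls; 0% = DMSO wells and 100% = acetylcholine at EC100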
# * = called active by the depositor. Rows were chosen to be rich in hits. Some 1.9% of all compounds tested hit in one or more screens of this group.
SMILES,CHRM5 PAM,M5 antag,M5 ag,CHRM4 antagonist,M4 PAM,M4 ag
CC(C)(C)n1nnnc1C(c1ccccc1OC(F)(F)F)N1CCN(C/C=C/c2ccccc2)CC1 (stereo not given),-21.2,15.1,-7.8,8.0,-11.5,3.3
Cc1ccc(C(C)C)c(OCC(=O)NNC(=O)Nc2ccccc2)c1,0.2,6.4,4.7,5.6,-7.2,3.3
Cc1c(C(=O)NCc2cccc(C(F)(F)F)c2)sc(=O)n1Cc1cccc(F)c1,2.0,-1.1,-0.3,-0.2,-7.5,3.7
CC1=NNC(=O)/C1=C\c1cn(-c2ccccc2)nc1-c1ccccc1,5.7,32.2*,28.0*,39.2*,-17.8,11.7
O=C(Nc1ccnn1C1CCN(C(=O)c2ccc(C(F)(F)F)cc2)CC1)C1CC1,-5.5,5.4,-6.9,-12.1,4.5,1.6
CS(=O)(=O)c1ccc2nc(NC(=O)Nc3cccc(Cl)c3)sc2c1,-23.8,31.8*,9.2,16.3,-5.6,22.2
O=C(NCCN1CCOCC1)c1ccc2c(c1)N(Cc1ccccc1F)C(=O)CS2,-8.2,1.1,-15.0,46.9*,-16.9,0.0
CCNC(=O)C1(C)CCCN(C(=O)c2cc3ccccc3s2)C1 (stereo not given),1.0,-2.1,-1.1,-1.1,4.1,0.5
CC(C)CNC(=S)NNC(=O)c1ccco1,12.0,-6.0,-0.3,3.1,37.9*,0.7
CC1Oc2ccccc2N(CC(=O)N2CCCc3ccccc32)C1=O (stereo not given),4.4,-5.3,-5.4,-6.6,-0.3,3.1
COc1cc(C(=O)Nc2scc(-c3ccc(C)cc3)c2C(=O)O)cc(OC)c1OC,2.6,10.3,-0.5,62.5*,-13.1,-0.6
CCOC(=O)CSc1nnc(-c2c[nH]c3ccccc23)o1,-2.8,3.5,1.1,100.0*,-17.4,-1.5
COc1ccc(CN(C(=O)CSc2nnc(-c3ccc(F)cc3)o2)c2ccc(F)cc2)cc1,-2.9,6.2,3.0,0.9,6.2,2.1
CCC(C)(C)NC(=O)C(c1ccco1)N(C(=O)CNC(=O)c1cccs1)c1cccnc1 (stereo not given),29.0*,28.8*,-1.5,-12.4,3.6,6.0
COc1cccc(C(=O)OCCN2CCCCC2)c1,1.6,30.1*,-7.4,0.6,1.8,1.1
Cc1cccc(N2C(=O)c3cccc4c(N(C)CCO)ccc(c34)C2=O)c1,-17.4,22.8,42.1*,21.3,-24.6,38.2*
COC(=O)c1ccc(Cl)cc1NC(=O)/C=C/c1ccc(C)o1,20.0*,15.8,-0.3,0.6,3.3,0.1
CC(=O)c1cnc(N2CCCCC2)nc1C,18.2*,-2.4,-1.5,30.9*,15.6,1.5
CCOC(=O)C1CCc2c(ccc3ccccc23)N1CCC#N (stereo not given),-4.9,29.2*,-1.5,-13.4,7.3,0.6
O=C(Nc1nc(-c2ccccc2)cs1)c1ccccc1NS(=O)(=O)c1ccc(F)cc1,-20.0,42.1*,7.8,31.0*,-14.0,16.4
COc1cccc(NC(=S)NC(=O)Cc2ccc(Cl)cc2)c1,0.9,11.9,36.2*,-0.2,-4.6,29.2
CC[C@H](C)[C@H](NS(=O)(=O)c1ccc(C)cc1)C(=O)N1CCC(C(=O)N[C@H](C(=O)O)C(C)C)CC1,19.7*,-25.1,4.0,7.8,28.9,1.8
Cc1c(Br)c([N+](=O)[O-])nn1CC(=O)N1CCc2ccccc2C1,5.7,-7.8,-2.4,-5.6,-4.6,0.1
COc1ccc(Cc2nnc(SCC(=O)Nc3ccc(C)cc3)n(N)c2=O)cc1,-33.3,101.1*,-10.3,-12.4,4.6,3.9
CC[C@]12c3[nH]c4ccc(Cl)cc4c3CCN1C(=O)[C@@H](CC(=O)NCc1ccc(OC)c(OC)c1)C[C@@H]2C(=O)N1CCN(C(=O)C2CC2)CC1,2.0,-2.0,-0.6,3.2,-7.3,1.1
SMILES,CHRM5 PAM,M5 antag,M5 ag,CHRM4 antagonist,M4 PAM,M4 ag
CN(Cc1ccccc1)C1=CC(=[N+]2CCCCC2)CC(C)(C)C1,-24.2,25.2,-19.4,54.0*,-39.3,4.5
CC(=O)c1cccc(NC(=S)NC(=O)c2ccc(C)cc2)c1,7.9,3.7,-3.0,-1.9,25.9*,1.4
CSC(=Nc1ccccc1)N=C(SCc1ccccc1)N(C)C,-5.5,15.9,-4.7,46.5*,-11.6,14.1
CCOC(=O)C1(CCOC)CCCCC1=O (stereo not given),-5.0,11.8,3.5,-8.5,3.5,0.5
Cc1c(NC(=O)c2cccc(NC(=O)C(C)Oc3ccccc3)c2)c(=O)n(-c2ccccc2)n1C (stereo not given),-1.7,4.1,0.0,-0.3,4.2,2.0
COc1ccc(-c2sc3ccccc3c2-c2cc(OC)ccc2C=O)cc1,-8.8,-3.5,-1.3,-6.7,-1.9,-0.3
CCCCC1CC2=C(C(=O)OC(C)(C)O2)C(c2ccc(F)cc2)O1 (stereo not given),4.9,1.4,-8.0,-1.2,-3.3,-3.6
O=[N+]([O-])c1ccccc1CNc1ccc(F)c(Cl)c1,-7.0,13.5,-2.2,1.1,-2.1,0.2
COc1ccc(CN2CCC[C@]3(N[C@H](c4ccc(C)cc4)[C@@H]4C(=O)N(Cc5ccccc5)C(=O)[C@@H]43)C2=O)cc1,-4.6,1.4,0.3,-14.7,-0.7,5.1
COc1ccccc1-c1ccc2c(c1)C(C)(Cc1cccc(C#N)c1)C(=O)N2 (stereo not given),3.7,-1.8,-0.7,-9.4,0.3,0.5
O=C1Cc2c([nH]c3ccc([N+](=O)[O-])cc23)-c2ccccc2N1,0.3,19.3,-6.4,-9.5,3.8,0.7
O=C(Nc1ccccc1)Nc1nnc([C@@H]2C[C@H](O)[C@@H](CO)O2)s1,-3.6,7.2,0.9,-4.0,0.7,0.2
Cc1cn([C@H]2C[C@H](O)[C@@H](/C=C/C(=O)NCCc3ccc(S(N)(=O)=O)cc3)O2)c(=O)[nH]c1=O,5.6,-4.3,3.2,-33.1,14.8,2.2
O=C(COC(=O)Cc1ccc(Cl)c(Cl)c1)NCCc1ccccc1,0.8,-6.1,0.8,-8.1,0.1,2.1
